Several values for one entry are separate records, joined by “and”; a condition that tells them apart may be missing. Identical values can stand only once. Blank lines part the entries; values can stand above or below the compound they belong to.
Columns and labels:
[1] = system: Trypanosoma cruzi; experiment: Antitrypanosomal activity against Trypanosoma cruzi Sylvio X-10 amastigotes infected in African green monkey Vero cells assessed as eradication of amastigotes after 72 hrs by Giemsa staining-based assay; conditions: Sylvio X-10, Vero
[2] = system: Trypanosoma cruzi; experiment: Antitrypanosomal activity against Trypanosoma cruzi Tulahuen 2 epimastigotes assessed as growth inhibition after 5 days; type: functional, organism-based; conditions: Trypanosoma cruzi, Tulahuen 2, 120 h
In short: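 Epimastigotes were grown axenically at 28 °C in BHI-tryptose with 5% FBS and seeded from a 5–7 day culture at 1 × 10⁶ cells/mL. Drug from a DMSO stock was added (final DMSO ≤0.4%; the control contained 0.4% DMSO). Duplicates were run. A600 was read at day 5, and % inhibition was calculated relative to day-0 and control readings. IC50 = concentration that halves the absorbance ratio.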

[3] = system: Trypanosoma cruzi; experiment: Antitrypanosomal activity against Trypanosoma cruzi Sylvio X-10 amastigotes infected in African green monkey Vero cells assessed as eradication of amastigotes after 5 days by Giemsa staining-based assay; type: functional, organism-based; conditions: Sylvio X-10, Vero, 120 h
In short: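 VERO cells in RPMI 1640 with 10% hiFCS were allowed to adhere for 24 h at 37 °C in 5% CO₂, then infected with tissue-derived trypomastigotes at 10:1. Free parasites were washed off after 24 h, and cultures were treated at five compound doses (text gives 72 h / 5 days). Cultures were methanol-fixed and Giemsa-stained, and infected cells were counted among 300. Quadruplicates were run in three independent experiments. IC50/IC90 were obtained by sigmoidal regression.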

[4] = Selectivity index, ratio of IC50 for African green monkey Vero cells to IC50 for Trypanosoma cruzi Sylvio X-10 amastigotes; type: toxicity, cell-based; conditions: read-out: Ratio IC50
In short: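 VERO cytotoxicity: cells exposed 48 h at 37 °C, 5% CO2 to serial dilutions from a maximum of 2000 μM (DMSO stocks; DMSO <0.1% control); growth inhibition read by MTT at 570 nm. Amastigote IC50: Sylvio X-10-infected VERO cells, five doses, infected cells counted among 300 (Giemsa), quadruplicate, three experiments, sigmoidal fit. SI = IC50 VERO / IC50 amastigote.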

[5] = system: Salmonella typhimurium; experiment: Mutagenic activity in Salmonella typhimurium TA98 at 5 to 400 ug/plate by Ames test; type: toxicity, organism-based; conditions: salmonella enterica subsp. enterica serovar typhimurium
In short: (§1)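 Ames plate-incorporation assay with S. typhimurium TA98 in Vogel-Bonner E minimal glucose agar. Toxicity toward the bacteria was checked first. DMSO solutions were run in triplicate at five consecutive third-dilutions, starting at the highest non-toxic dose. Positive controls were 4-nitro-o-phenylenediamine (20.0 μg/plate) and 2-aminofluorene (10.0 μg/plate); DMSO was the negative control. Revertants were counted manually. A compound was called mutagenic when revertants were at least twice the negative control at two or more consecutive doses.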

[6] = Stability of the compound in aqueous solution assessed as compound remaining at 1 mM at pH 7.4 after 1 hr by TLC analysis; type: physicochemical; conditions: aqueous solution, pH 7.4; read-out: Stability
In short: (§2)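 DMSO stocks diluted to final 1 mM in KCl·HCl pH 1.0, citrate pH 6.0, Tris·HCl pH 7.4 or borax·HCl pH 9.0 buffer. Incubated 1 h at 37 °C, then ethyl acetate extracts checked by TLC for decomposition products.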

[7] = Stability of the compound in aqueous solution assessed as compound remaining at 1 mM at pH 6 after 1 hr by TLC analysis; type: physicochemical; conditions: aqueous solution, pH 6; read-out: Stability
In short: as §2

[8] = system: Salmonella typhimurium; experiment: Mutagenic activity in Salmonella typhimurium TA98 at 5 to 400 ug/plate by Ames test in presence of mouse liver S9 fraction; type: toxicity, organism-based; conditions: salmonella enterica subsp. enterica serovar typhimurium
In short: as §1

[9] = Stability of the compound in aqueous solution assessed as compound remaining at 1 mM at pH 9 after 1 hr by TLC analysis; type: physicochemical; conditions: aqueous solution, pH 9; read-out: Stability
In short: as §2

[10] = system: Salmonella typhimurium; experiment: Mutagenic activity in Salmonella typhimurium TA98 at 0.02 to 2 ug/plate by Ames test; type: toxicity, organism-based; conditions: salmonella enterica subsp. enterica serovar typhimurium
In short: (§3)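 Direct plate incubation on minimal glucose agar (Vogel-Bonner E). Compound toxicity to the bacteria was checked first. DMSO solutions were tested at five consecutive 3-fold dilutions, starting from the highest non-toxic dose, in triplicate, without metabolic activation. DMSO served as negative control. Revertants were counted manually; mutagenic = revertants at least double the negative control at two or more consecutive doses.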

[11] = Selectivity index, ratio of IC50 for human RBC to IC50 for Trypanosoma cruzi Sylvio X-10 amastigotes
In short: (§4)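 Hemolysis: washed human erythrocytes (2% w/v in PBS) incubated 24 h at 37 °C with compound at final 50, 100 and 200 μM. Ten replicates per concentration. Hemoglobin release read at 405 nm against water lysis as 100%; amphotericin B 1.5 μM was the positive control. SI = IC50 red cells / parasite IC50 (Sylvio X-10 amastigotes or Tulahuen 2 epimastigotes).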

[12] = system: Salmonella typhimurium; experiment: Mutagenic activity in Salmonella typhimurium TA98 at 0.02 to 2 ug/plate by Ames test in presence of mouse liver S9 fraction; type: toxicity, organism-based; conditions: salmonella enterica subsp. enterica serovar typhimurium
In short: (§5)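 Plate-incorporation Ames test on minimal glucose agar with 500 μL Aroclor-treated mouse liver S9 added. DMSO solutions were tested at five consecutive 3-fold dilutions from the highest non-toxic dose, in triplicate, with a DMSO negative control. Revertants were counted manually; a compound was scored mutagenic when revertants were at least twice the negative control for two or more consecutive doses.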

[13] = Cytotoxicity against African green monkey Vero cells assessed as growth inhibition at 25 uM after 48 hrs by MTT assay relative to control; type: cell-based; conditions: chlorocebus sabaeus, read-out: GI
In short: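 VERO cells were exposed to serial dilutions in fresh medium of compounds dissolved in DMSO, for 48 h at 37 °C in 5% CO₂. A DMSO (<0.1%) negative control was included. Growth inhibition was read by MTT at 570 nm; nifurtimox was the positive control.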

[14] = system: Salmonella typhimurium; experiment: Mutagenic activity in Salmonella typhimurium TA98 at 3 to 250 ug/plate by Ames test; type: toxicity, organism-based; conditions: salmonella enterica subsp. enterica serovar typhimurium
In short: as §1

[15] = system: Salmonella typhimurium; experiment: Mutagenic activity in Salmonella typhimurium TA98 at 3 to 250 ug/plate by Ames test in presence of mouse liver S9 fraction; type: toxicity, organism-based; conditions: salmonella enterica subsp. enterica serovar typhimurium
In short: as §1

[16] = system: Salmonella typhimurium; experiment: Mutagenic activity in Salmonella typhimurium TA98 at 6 to 500 ug/plate by Ames test in presence of mouse liver S9 fraction; type: toxicity, organism-based; conditions: salmonella enterica subsp. enterica serovar typhimurium
In short: as §1

[17] = system: Salmonella typhimurium; experiment: Mutagenic activity in Salmonella typhimurium TA98 at 6 to 500 ug/plate by Ames test; type: toxicity, organism-based; conditions: salmonella enterica subsp. enterica serovar typhimurium
In short: as §1

[18] = system: Salmonella typhimurium; experiment: Mutagenic activity in Salmonella typhimurium TA98 at 0.04 to 4 ug/plate by Ames test; type: toxicity, organism-based; conditions: salmonella enterica subsp. enterica serovar typhimurium
In short: as §1

[19] = system: Salmonella typhimurium; experiment: Mutagenic activity in Salmonella typhimurium TA98 at 0.04 to 4 ug/plate by Ames test in presence of mouse liver S9 fraction; type: toxicity, organism-based; conditions: salmonella enterica subsp. enterica serovar typhimurium
In short: as §1

[20] = system: Trypanosoma cruzi; experiment: Antitrypanosomal activity against Trypanosoma cruzi Sylvio X-10 amastigotes infected in African green monkey Vero cells assessed as eradication of amastigotes after 72 hrs by Giemsa staining-based assay; conditions: vero
[21] = Selectivity index, ratio of IC50 for mouse J774.1 cells to IC50 for Trypanosoma cruzi Sylvio X-10 amastigotes; type: toxicity; conditions: read-out: Ratio IC50
In short: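 J774.1 macrophages grown in DMEM with 10% heat-inactivated FCS and allowed to attach 48 h, then exposed 48 h at 37 °C to 12.5–400.0 μM. Triplicates. MTT 0.1 mg/mL for 3 h, read at 560 nm; IC50 by linear regression against the solvent control. SI = IC50 J774.1 / parasite IC50 (Sylvio X-10 amastigotes or Tulahuen 2 epimastigotes, the latter measured by A600 growth inhibition at day 5).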

[22] = system: Salmonella typhimurium; experiment: Mutagenic activity in Salmonella typhimurium TA98 at 0.005 to 0.4 ug/plate by Ames test in presence of mouse liver S9 fraction; type: toxicity, organism-based; conditions: salmonella enterica subsp. enterica serovar typhimurium
In short: as §5

[23] = system: Salmonella typhimurium; experiment: Mutagenic activity in Salmonella typhimurium TA98 at 0.005 to 0.4 ug/plate by Ames test; type: toxicity, organism-based; conditions: salmonella enterica subsp. enterica serovar typhimurium
In short: as §3

[24] = Selectivity index, ratio of IC50 for human RBC to IC50 for Trypanosoma cruzi Tulahuen 2 epimastigotes
In short: as §4

Structure (SMILES): C=CCn1c(-c2ccccc2)cs/c1=N\N=C\c1ccc([N+](=O)[O-])s1
IC50 [2]: 6 µM
IC50 [3]: 25 µM
selectivity ratio [4]: 5

Structure (SMILES): C=CCn1c(-c2ccc(Cl)cc2)cs/c1=N/N=C/c1ccc([N+](=O)[O-])s1
IC90 [1]: > 25 µM
IC50 [2]: 14 µM
IC50 [3]: > 25 µM

Structure (SMILES): C=CCN1C(=O)CS\C1=N/N=C/C=C/c1ccc([N+](=O)[O-])s1
IC50 [2]: 1.3 µM
Activity [10]: Toxic
Ratio IC50 [11]: 28
IC50 [3]: 2.8 µM
selectivity ratio [4]: 80
Activity [12]: Non-toxic

Structure (SMILES): O=[N+]([O-])c1ccc(/C=N/N=c2\[nH]c(-c3ccc(Cl)cc3)cs2)s1
IC50 [2]: 4.9 µM
inhibition at 48 h, 25 µM [13]: > 50%

Structure (SMILES): C=CCNC(=S)N/N=C/C=C/c1ccc([N+](=O)[O-])s1
Activity [14]: Toxic
IC50 [2]: 1.2 µM
Ratio IC50 [11]: 82
IC50 [3]: 1.29 µM
Activity [15]: Toxic
selectivity ratio [4]: 60

Structure (SMILES): C=CCn1c(-c2ccc([N+](=O)[O-])cc2)cs\c1=N/N=C/C=C/c1ccc([N+](=O)[O-])s1
IC50 [2]: 3.3 µM
Activity [18]: Toxic
IC50 [3]: 8.2 µM
selectivity ratio [4]: 13
Activity [19]: Toxic

Structure (SMILES): CC1CS(=O)(=O)CCN1/N=C/c1ccc([N+](=O)[O-])o1 (configuration not stated) [NIFURTIMOX]
IC50 [2]: 8 µM
Ratio IC50 [11]: 150
IC50 [20]: 450 nM and 2400 nM
selectivity ratio [21]: 200
selectivity ratio [4]: 200

The next lines start with results.

IC90 [1]: > 25 µM
IC50 [2]: 1.7 µM
IC50 [3]: > 25 µM
Structure (SMILES): S=C(N/N=C/C=C/C=C/c1cccs1)Nc1ccccc1

IC50 [2]: > 25 µM
IC50 [3]: 8 µM
Structure (SMILES): C=CCn1c(-c2ccc(Cl)cc2)cs/c1=N/N=C/c1cccs1

IC50 [2]: 2.9 µM
remaining at 1 h, 1000 µM [6]: > 95%
remaining at 1 h, 1000 µM [7]: > 95%
remaining at 1 h, 1000 µM [9]: > 95%
Structure (SMILES): Br.C=CCn1c(-c2ccc(Br)cc2)cs\c1=N/N=C/C=C/c1ccco1
Activity [5]: Non-toxic
Activity [8]: Non-toxic

IC90 [1]: > 25 µM
IC50 [2]: 8 µM
IC50 [3]: > 25 µM
Structure (SMILES): C=CCn1c(-c2ccc(OC)cc2)cs/c1=N/N=C/c1ccc([N+](=O)[O-])s1

IC90 [1]: > 25 µM
IC50 [2]: 0.6 µM
IC50 [3]: > 25 µM
Structure (SMILES): C=CCNC(=S)N/N=C/C=C/C=C/c1cccs1
Activity [16]: Non-toxic
Activity [17]: Non-toxic

IC50 [2]: 9 µM
Structure (SMILES): C=CCn1c(-c2ccc(N)cc2)cs\c1=N/N=C/C=C/c1ccco1
Activity [18]: Non-toxic
Activity [19]: Non-toxic

IC50 [2]: 2.9 µM
Structure (SMILES): CC(=O)N(C1=NN(C(C)=O)C(c2ccc([N+](=O)[O-])s2)S1)c1ccccc1 (configuration not stated)
Activity [22]: Non-toxic
Activity [23]: Toxic
Ratio IC50 [24]: 3
inhibition at 48 h, 25 µM [13]: > 50%

Reference: ChEMBL document CHEMBL3259808, “Optimization of antitrypanosomatid agents: identification of nonmutagenic drug candidates with in vivo activity” (J Med Chem, 2014)
